From ChEMBL document CHEMBL1121715, “New antiarrhythmic agents. 4. 1'-(Aminoalkyl)-1,2,3,4-tetrahydronaphthalene-1-spiro-3'-pyrrolidine-2',5'-dione derivatives” (J Med Chem, 1981)

Experiments:
Mus musculus [1] = species on record: Mus musculus; experiment: Percentage toxicity measured as ataxia.; format: organism-based; settings: in vivo
Summary of the method: (§1)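 Mice (groups of 10) were dosed sc with drug in 0.9% saline and watched for 20 min for overt toxicity (ataxia, convulsions, loss of righting reflex, death) before chloroform exposure.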

Canis familiaris [2] = experiment: MABP value was measured in anesthetized dog at 0.018 dose; format: functional, Canis lupus familiaris; settings: in the assay text read “unanesthetized dog” for “anesthetized dog”
Summary of the method: (§2)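 Adult female dogs (6.7–14.5 kg) had the left anterior descending coronary artery ligated in two stages the day before testing. Dogs were unanesthetized. Ectopic beats (% of ventricular rate) and mean arterial pressure were read at maximal antiarrhythmic effect against the cumulative dose.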

Canis familiaris [3] = experiment: MABP value was measured in anesthetized dog at 0.053 dose; format: functional, Canis lupus familiaris; settings: in the assay text read “unanesthetized dog” for “anesthetized dog”
Summary of the method: (§3)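 Adult female dogs (6.7–14.5 kg) had two-stage ligation of the left anterior descending coronary artery the day before testing. After control ventricular rate, % ectopic beats and mean arterial pressure were recorded, the drug (HCl salt, isotonic solution) was infused iv without anesthesia at 0.1, 0.5 or 1.0 (mg/kg)/min, mostly 0.5. Infusion continued until the arrhythmia was abolished or cardiovascular/CNS toxicity appeared. Cumulative dose is given in mmol/kg; toxicity included convulsion and P-R prolongation ≥25%.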

Mus musculus [4] = experiment: Protection against chloroform induced arrhythmias was measured in mice after sc administration at given dose; format: functional
Summary of the method: (§4)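 Groups of 10 unanesthetized mice got sc injection of drug in 0.9% saline. After 20 min observation they were placed one by one in chloroform-vapor-saturated air. When breathing stopped, the thorax was opened and the heart inspected by eye; coordinated ventricular contractions counted as protected.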

Canis familiaris [5] = species on record: Canis familiaris; experiment: Toxicity of blood level was measured; format: organism-based, Canis lupus familiaris; settings: dog, in vivo
Summary of the method: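 In coronary-ligated conscious dogs under iv infusion, blood was sampled at toxicity. Drug was extracted with methylene chloride at pH 10.3 (ammonium citrate/ammonia) with another analogue as internal standard, then derivatized with heptafluorobutyrylimidazole. Assay was GC-FID on 3% JXR, quantified from drug/internal standard peak-height ratio against standard curves; results in μmol/mL.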

Canis familiaris [6] = species on record: Canis familiaris; experiment: The Maximum dose of the compound; format: functional, Canis lupus familiaris; summary of the method: as §3
[7] = Percentage toxicity measured as death of mice.; format: organism-based; parameters: concentration or dose not given beside the values; settings: mouse, in vivo; read-out: Death
[8] = Volume of distribution was measured at given dose of 227 uM/kg; format: ADME, organism-based; settings: in vivo
Summary of the method: (§5)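 In dogs given iv infusions, blood samples were alkaline-extracted (pH 10.3) into methylene chloride and derivatized with heptafluorobutyrylimidazole. Concentrations were measured by GC-FID against an internal standard using standard curves. Clearance was total dose ÷ blood-level AUC (zero to infinity), and volume of distribution was clearance ÷ elimination rate constant.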

Canis familiaris [9] = experiment: % ectopic beats was measured in anesthetized dog at 0.015 dose; format: functional, Canis lupus familiaris, Heart; settings: in the assay text read “unanesthetized” for “anesthetized”; summary of the method: as §2
Canis familiaris [10] = experiment: Ventricular rate was measured in anesthetized dog at 0.058 dose; format: functional, Canis lupus familiaris, Heart; settings: in the assay text read “unanesthetized” for “anesthetized”
Summary of the method: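 Adult female dogs (6.7–14.5 kg) had ventricular arrhythmias from two-stage ligation of the left anterior descending coronary artery the day before. Ventricular rate (bpm) was read at maximal antiarrhythmic effect against cumulative dose.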

Canis familiaris [11] = experiment: % ectopic beats was measured in anesthetized dog at 0.053 dose; format: functional, Canis lupus familiaris, Heart; settings: in the assay text read “unanesthetized” for “anesthetized”; summary of the method: as §2
Canis familiaris [12] = species on record: Canis familiaris; experiment: Nature of toxicity was expressed; A-V convulsion; format: organism-based, Canis lupus familiaris; settings: dog, in vivo; summary of the method: as §3
Canis familiaris [13] = experiment: % ectopic beats was measured in anesthetized dog at 0.018 dose; format: functional, Canis lupus familiaris, Heart; settings: in the assay text read “unanesthetized” for “anesthetized”; summary of the method: as §2
[14] = Total body clearance was measured at given dose; format: ADME
Summary of the method: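 Blood levels came from the iv-infused dogs, measured by GC-FID after methylene chloride extraction and heptafluorobutyryl derivatization with an internal standard. Total body clearance was total dose divided by the blood-level AUC (zero to infinity); volume of distribution was clearance divided by the elimination rate constant.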

Canis familiaris [15] = experiment: MABP value was measured in anesthetized dog at 0.023 dose; format: functional, Canis lupus familiaris; settings: in the assay text read “unanesthetized dog” for “anesthetized dog”; summary of the method: as §2
[16] = Volume of distribution was measured at given dose of 83 umol/kg; format: ADME, organism-based; settings: in vivo; summary of the method: as §5
[17] = Maximal concentration in dogs after intravenous administration; settings: dog, in vivo
Canis familiaris [18] = experiment: as above; settings: dog, in vivo
Canis familiaris [19] = experiment: MABP value was measured in anesthetized dog at 0.038dose; format: functional, Canis lupus familiaris; settings: in the assay text read “unanesthetized dog” for “anesthetized dog”; summary of the method: as §3
Canis familiaris [20] = experiment: Blood level was measured in anesthetized dog at 0.018 dose; format: functional, Canis lupus familiaris
Canis familiaris [21] = experiment: % ectopic beats was measured in anesthetized dog at 0.023 dose; format: functional, Canis lupus familiaris, Heart; settings: in the assay text read “unanesthetized” for “anesthetized”; summary of the method: as §2
Canis familiaris [22] = experiment: Blood level was measured in anesthetized dog at 0.015 dose; format: functional, Canis lupus familiaris
Canis familiaris [23] = experiment: Blood level was measured in anesthetized dog at 0.038 dose; format: functional, Canis lupus familiaris
Canis familiaris [24] = experiment: MABP value was measured in anesthetized dog at 0.058 dose; format: functional, Canis lupus familiaris; settings: in the assay text read “unanesthetized dog” for “anesthetized dog”; summary of the method: as §3
Canis familiaris [25] = experiment: % ectopic beats was measured in unanesthetized dog at 0.058 dose
Canis familiaris [26] = experiment: MABP value was measured in anesthetized dog at 0.015 dose; format: functional, Canis lupus familiaris; settings: in the assay text read “unanesthetized dog” for “anesthetized dog”; summary of the method: as §2
Mus musculus [27] = species on record: Mus musculus; experiment: Percentage toxicity measured as convulsions.; format: organism-based; settings: in vivo; summary of the method: as §1
Mus musculus [28] = experiment: Protection against chloroform induced arrhythmias in mice after subcutaneous administration at 100 mg/kg dose.; format: functional; summary of the method: as §4
Mus musculus [29] = species on record: Mus musculus; experiment: Percentage toxicity measured as loss of righting reflex.; format: organism-based; settings: in vivo; summary of the method: as §1
Canis familiaris [30] = experiment: Ventricular rate was measured in anesthetized dog at 0.018 dose; format: functional, Canis lupus familiaris, Heart; settings: in the assay text read “unanesthetized dog” for “anesthetized dog”; summary of the method: as §3
Canis familiaris [31] = experiment: Ventricular rate was measured in anesthetized dog at 0.053 dose; format: functional, Canis lupus familiaris, Heart; settings: in the assay text read “unanesthetized dog” for “anesthetized dog”; summary of the method: as §3
Canis familiaris [32] = experiment: Blood level was measured in anesthetized dog at 0.023 dose; format: functional, Canis lupus familiaris
Canis familiaris [33] = species on record: Canis familiaris; experiment: The Maximum dose of the Compound; format: functional, Canis lupus familiaris; summary of the method: as §3
Canis familiaris [34] = species on record: Canis familiaris; experiment: The dose at which toxicity was measured; 0.065; 0.0182; format: organism-based, Canis lupus familiaris; settings: dog, in vivo; summary of the method: as §3
Canis familiaris [35] = experiment: Ventricular rate was measured in anesthetized dog at 0.015 dose; format: functional, Canis lupus familiaris, Heart; settings: in the assay text read “unanesthetized dog” for “anesthetized dog”; summary of the method: as §3
Canis familiaris [36] = experiment: Blood level was measured in anesthetized dog at 0.058 dose; format: functional, Canis lupus familiaris
Canis familiaris [37] = experiment: Ventricular rate was measured in anesthetized dog at 0.023 dose; format: functional, Canis lupus familiaris, Heart; settings: in the assay text read “unanesthetized” for “anesthetized”; summary of the method: as §3
Canis familiaris [38] = experiment: Ventricular rate was measured in anesthetized dog at 0.038 dose; format: functional, Canis lupus familiaris, Heart; settings: in the assay text read “unanesthetized dog” for “anesthetized dog”; summary of the method: as §3
Canis familiaris [39] = experiment: % ectopic beats was measured in anesthetized dog at 0.038 dose; format: functional, Canis lupus familiaris, Heart; settings: in the assay text read “unanesthetized” for “anesthetized”; summary of the method: as §2
Canis familiaris [40] = experiment: Blood level was measured in anesthetized dog at 0.053 dose; format: functional, Canis lupus familiaris

Question: Which Ataxia (Mus musculus [1]) does the source give for `CN(C)CCCCN1C(=O)CC2(CCCc3ccc(O)cc32)C1=O` (stereo unspecified) here?
Answer: 0%

Question: And the MABP (Canis familiaris [2])?
Answer: 120 mmHg

Question: And the MABP (Canis familiaris [3])?
Answer: 135 mmHg

Question: And the ED50 (Mus musculus [4])?
Answer: 160 µmol/kg

Question: What about the Blood level (Canis familiaris [5]) of the same compound?
Answer: 12 µM

Question: And the Dose (Canis familiaris [6])?
Answer: 227 µM/kg

Question: And the mortality [7]?
Answer: 0%

Question: What about the Vd [8] of the same compound?
Answer: 3.35 L/kg

Question: What about the Etopic beats (Canis familiaris [9]) of the same compound?
Answer: 0%

Question: And the Ventricular rate (Canis familiaris [10])?
Answer: 171 beats min-1

Question: And the Etopic beats (Canis familiaris [11])?
Answer: 3%

Question: What about the Nature (Canis familiaris [12]) of the same compound?
Answer: A-V convulsion

Question: And the Etopic beats (Canis familiaris [13])?
Answer: 1%

Question: And the ClB [14]?
Answer: 17.5 mL/min/kg

Question: What about the clearance ([14]; ClB) of the same compound?
Answer: 31.6 mL/min/kg

Question: And the MABP (Canis familiaris [15])?
Answer: 110 mmHg

Question: What about the Vd [16] of the same compound?
Answer: 3.02 L/kg

Question: And the Cmax [17]?
Answer: 37 µM

Question: What about the Cmax (Canis familiaris [18]) of the same compound?
Answer: 30 µM

Question: And the MABP (Canis familiaris [19])?
Answer: 105 mmHg

Question: And the Blood level (Canis familiaris [20])?
Answer: 0.022 uM ml-1

Question: What about the Etopic beats (Canis familiaris [21]) of the same compound?
Answer: 93%

Question: What about the Blood level (Canis familiaris [22]) of the same compound?
Answer: 0.024 uM ml-1

Question: What about the Blood level (Canis familiaris [23]) of the same compound?
Answer: 0.023 uM ml-1

Question: What about the MABP (Canis familiaris [24]) of the same compound?
Answer: 95 mmHg

Question: What about the Ectopic beats (Canis familiaris [25]) of the same compound?
Answer: 4%

Question: And the MABP (Canis familiaris [26])?
Answer: 85 mmHg

Question: What about the Convulsion (Mus musculus [27]) of the same compound?
Answer: 0%

Question: What about the Protection (Mus musculus [28]) of the same compound?
Answer: 100%

Question: And the “Loss of righting reflex” value (Mus musculus [29])?
Answer: 0%

Question: And the Ventricular rate (Canis familiaris [30])?
Answer: 150 beats min-1

Question: And the Ventricular rate (Canis familiaris [31])?
Answer: 183 beats min-1

Question: And the Blood level (Canis familiaris [32])?
Answer: 0.02 uM ml-1

Question: What about the Dose (Canis familiaris [33]) of the same compound?
Answer: 83 µM/kg

Question: What about the Dose (Canis familiaris [34]) of the same compound?
Answer: A-V convulsion

Question: What about the Ventricular rate (Canis familiaris [35]) of the same compound?
Answer: 165 beats min-1

Question: And the Blood level (Canis familiaris [36])?
Answer: 0.017 uM ml-1

Question: And the Ventricular rate (Canis familiaris [37])?
Answer: 138 beats min-1

Question: And the Ventricular rate (Canis familiaris [38])?
Answer: 171 beats min-1

Question: What about the Etopic beats (Canis familiaris [39]) of the same compound?
Answer: 0%

Question: What about the Blood level (Canis familiaris [40]) of the same compound?
Answer: 0.028 uM ml-1
